TRPC6 inhibitor = mouse TRPC6 channel inhibition. Q61143. HEK293-TRPC6, membrane potential dye, ACh-evoked depolarization; stronger effect = lower value. B-score at 10 µM. 310,000 tested, 1.1% active;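 active = B-score under library mean minus 3 SD, initial fluorescence not abnormally high, positive integrated signal ratio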;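 also: B-score derived from integrated fluorescence ratio over the kinetic read; more negative B-score means stronger inhibition of depolarization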
Target sequence (Q61143 whole entry, looked up): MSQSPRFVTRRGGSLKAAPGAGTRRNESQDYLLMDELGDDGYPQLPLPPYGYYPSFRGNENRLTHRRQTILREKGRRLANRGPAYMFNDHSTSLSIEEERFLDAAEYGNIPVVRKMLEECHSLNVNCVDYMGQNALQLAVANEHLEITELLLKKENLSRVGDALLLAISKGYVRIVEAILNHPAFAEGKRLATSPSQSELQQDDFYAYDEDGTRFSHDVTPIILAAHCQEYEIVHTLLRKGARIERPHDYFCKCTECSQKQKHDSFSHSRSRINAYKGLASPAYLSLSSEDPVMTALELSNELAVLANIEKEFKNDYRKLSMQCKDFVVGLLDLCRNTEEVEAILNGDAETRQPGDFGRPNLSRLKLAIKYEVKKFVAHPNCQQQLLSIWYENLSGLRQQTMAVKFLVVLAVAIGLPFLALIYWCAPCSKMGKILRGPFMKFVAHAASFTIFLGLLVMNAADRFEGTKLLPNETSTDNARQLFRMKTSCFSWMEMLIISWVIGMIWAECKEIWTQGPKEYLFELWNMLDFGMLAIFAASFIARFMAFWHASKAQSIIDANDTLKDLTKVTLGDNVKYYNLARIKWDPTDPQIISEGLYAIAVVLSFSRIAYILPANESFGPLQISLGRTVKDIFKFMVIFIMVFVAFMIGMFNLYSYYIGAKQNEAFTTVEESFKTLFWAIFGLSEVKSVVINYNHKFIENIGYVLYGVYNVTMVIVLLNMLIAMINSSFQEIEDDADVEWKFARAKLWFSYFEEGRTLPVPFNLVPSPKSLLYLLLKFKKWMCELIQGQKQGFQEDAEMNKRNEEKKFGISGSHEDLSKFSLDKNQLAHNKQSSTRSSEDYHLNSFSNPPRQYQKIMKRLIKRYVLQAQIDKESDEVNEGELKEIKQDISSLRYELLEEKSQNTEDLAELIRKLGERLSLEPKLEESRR
TRPC4 potent = allosteric potentiators of mouse TRPC4 channel. 310,000 tested, 0.42% active. AID 2227. B-score at 10 µM. Q9QUQ5. HEK293 TRPC4beta/mu-opioid, DAMGO EC20, Fluo-4 Ca2+ flux; stronger effect = higher value;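 active = B-score of calcium response area above 5 SD of library B-scores, with initial fluorescence ratio within 5 SD of library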;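 also: B-score of integrated fluorescence ratio over time as area under calcium response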
TRPC4 block = TRPC4 (mouse) channel inhibition; 300,000 tested, 0.39% active; AID 2247; B-score at 10 µM; HEK293 TRPC4beta/mu-opioid, DAMGO-evoked Fluo4 calcium flux; stronger effect = lower value; Q9QUQ5;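 active = B-score over 3 SD under the library average, no early fluorescence shift, positive overall ratio signal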
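Signal: kinetic Fluo4 fluorescence imaging of calcium influx. Material: stable TRPC4beta/mu-opioid receptor HEK293 cells. Probe or stimulus: DAMGO in two steps, submaximal then maximal.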
TRPC4 act = activators of mouse TRPC4 channel; Q9QUQ5; HEK293 TRPC4beta/mu-opioid, Fluo4 calcium fluorescence; stronger effect = higher value; 310,000 tested, 0.49% active; B-score at 10 µM; AID 2237;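 active = B-score above 5 SD of library B-scores, and initial fluorescence ratio not above library mean plus 5 SD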;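 also: positive B-score marks a calcium rise read as TRPC4 activation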
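system = HEK293 cells stably co-expressing mouse TRPC4beta and mu-opioid receptor | schedule = Fluo4 dye loading 45 min at room temperature, 110 s recording | measure = B-scored integrated calcium fluorescence ratio | signal = Fluo4 calcium-sensitive dye fluorescence, kinetic, 1 Hz baseline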
TRPC6 activator = activators of mouse TRPC6 channel. Q61143. AID 2550. 310,000 tested, 0.13% active. HEK293-TRPC6 membrane potential dye fluorescence; stronger effect = higher value. B-score at 10 µM;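 active = B-score of the integrated fluorescence ratio above library mean plus 3 SD, and starting fluorescence ratio within library mean plus 5 SD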;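 also: higher score means more depolarization so channel activation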
HEK293 MPD ctr = checks TRPC6 modulator effects in parental HEK293 cells; shares compounds with TRPC6 inhibitor; membrane potential dye fluorescence; membrane potential signal change, % at 10 µM; 2,400 tested, 51% active;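 active = membrane potential signal moves up or down beyond 5 SD from buffer-only wells, on both duplicate plates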
HEK293 MPD ctr 2 = second counter-screen for TRPC6 modulators: effect in parental HEK293 cells; shares compounds with TRPC6 inhibitor; membrane potential dye fluorescence; after compound, maximal acetylcholine stimulation; inhibition, % at 10 µM; 2,400 tested, 14% active;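 active = membrane potential signal drops by more than 5 SD from the mean control signal, in both duplicate plates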;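 also: plate controls were acetylcholine ECmax control wells for no effect and buffer only wells for full effect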
TRPC4/MOR mod = selectivity of TRPC6 modulators against mouse TRPC4; shares compounds with TRPC6 inhibitor; HEK293 TRPC4/mu-opioid, membrane potential fluorescence; percent change from control (negative = decrease, positive = increase), % at 10 µM; 2,400 tested, 69% active; AID 488927;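 active = membrane potential signal moved up or down beyond 5 SD of buffer control wells, in both duplicate plates, actives on both sides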;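 also: plate controls were assay buffer wells for no effect and DAMGO maximal-effect wells for full effect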
TRPC4 ctr inh 2 = mouse TRPC4 off-target activity of TRPC6 modulators, second screen | HEK293 TRPC4/mu-opioid, membrane potential dye fluorescence; stimulated with maximal-effect DAMGO | 2,400 tested, 55% active | shares compounds with TRPC6 inhibitor | inhibition, % at 10 µM | AID 488928;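 active = drop in membrane potential signal beyond 5 SD of the control wells in both duplicate plates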;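 also: TRPC4 counter screen for TRPC6 hits run under conditions tuned for TRPC6 not TRPC4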
TRPC6 block conf = mouse TRPC6 inhibitor confirmation. 3,300 tested, 43% active. inhibition, % at 10 µM. HEK293-TRPC6, membrane potential dye, ACh-evoked depolarization. shares compounds with TRPC6 inhibitor;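 active = fluorescence ratio falls more than 5 SD below the full-stimulation control mean, in both duplicate runs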;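 also: integrated fluorescence ratio of peak minus minimum over baseline after agonist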
TRPC6 act confirm = confirmation of mouse TRPC6 activators; shares compounds with TRPC6 inhibitor; HEK293-TRPC6 membrane potential dye fluorescence, FDSS; activation, % at 10 µM; 2,800 tested, 11% active;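 active = ratio signal rise beyond 5 SD above unstimulated control wells' mean, seen in both duplicate runs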;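 also: plate controls were buffer EC0 wells for no effect and acetylcholine ECmax response for full effect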
Active calls of the source: *; i = inactive; x = not tested or not shown; + = active, no number. Shown are actives, neighbours in structure and some others; about 2.3% of the full set was active somewhere.

SMILES	TRPC6 inhibitor	TRPC4 potent	TRPC4 block	TRPC4 act	TRPC6 activator	HEK293 MPD ctr	HEK293 MPD ctr 2	TRPC4/MOR mod	TRPC4 ctr inh 2	TRPC6 block conf	TRPC6 act confirm
Cc1ccc(S(=O)(=O)N2CCN(C(=O)c3cccc(-n4cccc4)c3)CC2)cc1	-13*	i	i	i	14*	i	i	i	i	i	i
COc1ccc(Nc2c3c(nc4ccccc24)CCC3)cc1	-5.2*	i	-7*	i	i	157%*	i	24%*	36%*	i	x
COC(=O)C(NC(C)=O)(Nc1nc2c(C)cc(C)cc2s1)C(F)(F)F (stereo not given)	i	i	i	i	i	x	x	x	x	x	x
CCN1C(=O)/C(=C/C=C2/Sc3ccc4ccccc4c3N2CCO)SC1=S	i	i	i	i	i	x	x	x	x	x	x
Cn1c(=Nc2ccc(N3CCOCC3)cc2)ccc2ccccc21	-6*	i	i	i	i	-76%*	i	-16%*	i	41%*	i
COc1cccc(N2CCN(S(=O)(=O)c3ccc4c(c3)N(C(C)=O)CCO4)CC2)c1	i	i	i	i	i	x	x	x	x	x	x
O=C(NC1CCCCC1)C(c1ccccc1)N(Cc1ccco1)C(=O)Cn1cnc2ccccc21 (stereo not given)	i	i	i	i	17*	277%*	i	119%*	i	i	109%*
COP(=O)(OC)c1nc(-c2ccc([N+](=O)[O-])cc2)oc1N1CCCCC1	-7.1*	i	i	i	19*	618%*	198%*	120%*	51%*	84%*	230%*
CCCCN(Cc1cc2ccccc2[nH]c1=O)C(=O)c1ccccn1	i	i	i	i	i	x	x	x	x	x	x
COc1ccc(C(=O)NNC(=O)c2ccc(S(=O)(=O)N3CCCCC3)cc2)cc1	i	i	i	i	i	x	x	x	x	x	x
N=c1c(C(=O)NC2CCCC2)cc2c(=O)n3ccccc3nc2n1Cc1ccccc1	-5.2*	i	i	i	i	-170%*	i	-34%*	48%*	i	i
CCS(=O)(=O)N1CCN(c2ccc([N+](=O)[O-])c(NC(C)c3ccccc3)c2)CC1 (stereo not given)	i	i	i	i	i	x	x	x	x	x	x
O=C(O)c1[nH]c2ccc([N+](=O)[O-])cc2c1-c1ccccc1	i	i	i	i	i	x	x	x	x	x	x
COCCCNC(=O)c1ccc2c(c1)OCO2	i	i	i	i	i	x	x	x	x	x	x
Oc1ccc(N=Nc2ccc(Br)cc2)c(O)c1	-5.3*	i	i	i	i	i	i	i	i	i	i
O=C(C1=C[C@H](C2CC2)C[C@H](OCc2ccc(CO)cc2)O1)N1CCOCC1	i	i	i	i	i	x	x	x	x	x	x
CCOC(=O)C1CCN(C2=C(NS(=O)(=O)c3ccc(Cl)cc3)C(=O)c3ccccc3C2=O)CC1	-6.1*	i	i	i	i	-78%*	i	-20%*	69%*	58%*	i
Cc1nnc(SCCn2c(N3CCN(C)CC3)nc3c2c(=O)n(C)c(=O)n3C)s1	-13*	i	i	i	i	-231%*	96%*	-35%*	59%*	72%*	i
Oc1cccc(/C=N/N(Cc2ccccc2)c2ccccc2)c1	i	i	i	i	i	x	x	x	x	x	x
O=C(O)c1ccc(N/N=C/C2=C(N3CCOCC3)C(=C\c3ccccc3)/CC2)cc1	i	i	i	51*	22*	856%*	i	191%*	i	i	350%*
c1ccc2c(N3CCOCC3)c3c(nc2c1)CCC3	-5.3*	i	i	i	i	-283%*	i	-40%*	48%*	i	i
CCC(=O)c1c(NC(CC)CO)cc(C)oc1=O (stereo not given)	i	i	i	i	i	x	x	x	x	x	x
N/C(=N\OC(=O)c1ccco1)c1cccc([N+](=O)[O-])c1	-5.3*	i	i	i	i	i	i	i	i	i	i
COc1ccc(/C=C2/C(=N)N3N=C(CC(=O)N4CCCC4)SC3=NC2=O)cc1	i	i	i	i	12*	163%*	i	24%*	i	i	84%*
O=C1/C(=C\c2ccc(O)c(O)c2)C(c2ccccc2)=NN1c1ccccc1	i	i	i	i	i	x	x	x	x	x	x
SMILES	TRPC6 inhibitor	TRPC4 potent	TRPC4 block	TRPC4 act	TRPC6 activator	HEK293 MPD ctr	HEK293 MPD ctr 2	TRPC4/MOR mod	TRPC4 ctr inh 2	TRPC6 block conf	TRPC6 act confirm
Cn1nc(C(=O)NCc2ccccc2Cl)c2c1-c1ccccc1S(=O)(=O)C2	i	i	i	i	i	x	x	x	x	x	x
CCN(C(=O)CSc1ncnc2sc(C)c(C)c12)C1CCS(=O)(=O)C1 (stereo not given)	i	i	i	i	i	x	x	x	x	x	x
Cn1c(CNC(=O)c2ccc(F)cc2)cc2ccccc21	i	i	i	i	i	x	x	x	x	x	x
Cc1ccc(C)n1-c1nnc(N2CCC(C(=O)NCCCN3CCN(C)CC3)CC2)s1	i	i	i	i	i	x	x	x	x	x	x
CN(c1cccc(NS(=O)(=O)c2cccs2)c1)S(C)(=O)=O	-6.1*	i	i	i	i	i	i	i	i	i	i
CCC(C)c1ccccc1OCCCNC1CCCC1 (stereo not given)	-5*	i	i	i	i	232%*	i	58%*	58%*	44%*	x
N=c1c2c3c(sc2ncn1N)CCC3	i	i	i	i	i	x	x	x	x	x	x
Cc1ccc(-n2c(-c3ccccc3)c[n+]3c2CCC3)cc1	i	i	i	i	i	x	x	x	x	x	x
